# Active and inactive are the calls of the source. The rule behind the calls is not given here.
# What was measured:
# [1] = biological target: Acetylcholinesterase (Electrophorus electricus) (UniProt O42275); test: Inhibition of electric eel AChE at 100 uM using acetylthiocholine iodide as substrate preincubated for 10 mins followed by substrate addition and measured for 10 mins by Ellman's method relative to control; conditions: time 20.0 min
# Outline: (§1)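 Ellman single-concentration screen in 50 mM Tris-HCl pH 8.0 with DTNB (6.8 mM stock) and 1% DMSO. Enzyme solution 0.4 U/mL AChE or 0.8 U/mL BChE. Compound and enzyme preincubated 10 min at 25 °C, then ATI (10 mM stock) or BTI (30 mM stock) added. A412 followed for 10 min, blank-subtracted, % inhibition versus no-compound control. Triplicate.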
# Acetylcholinesterase = Acetylcholinesterase (Electrophorus electricus, UniProt O42275); test: Inhibition of electric eel AChE using acetylthiocholine iodide as substrate preincubated for 10 mins followed by substrate addition and measured for 10 mins by Ellman's method
# [2] = biological target: Cholinesterase (Equus caballus) (UniProt P81908); test: Inhibition of equine serum BChE at 100 uM using butyrylthiocholine iodide as substrate preincubated for 10 mins followed by substrate addition and measured for 10 mins by Ellman's method relative to control; conditions: time 20.0 min; outline: as §1
# [3] = Antioxidant activity assessed as trolox equivalent of AAPH radical scavenging activity at 10 uM measured every min for 90 mins by ORAC-FL assay; format: functional
# Outline: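 ORAC-FL in 75 mM phosphate buffer pH 7.4. Sample and fluorescein (150 nM final) preincubated 15 min at 37 °C, then AAPH (12 mM final) added. Fluorescence (ex 485/em 535 nm) read each minute for 90 min. Net AUC after blank subtraction, converted to Trolox equivalents from a Trolox curve (0.5–8, final; Trolox = 1). Duplicate wells, three independent assays.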
# Cholinesterase = Cholinesterase (Equus caballus, UniProt P81908); test: Inhibition of equine serum BChE using butyrylthiocholine iodide as substrate preincubated for 10 mins followed by substrate addition and measured for 10 mins by Ellman's method
# Outline: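 BChE (0.8 U/mL solution) preincubated with inhibitor 10 min at 25 °C in Tris-HCl pH 8.0 with DTNB and 1% DMSO, then BTI (30 mM stock) added. A412 read over 10 min, blank-corrected. IC50 from log[inhibitor] versus % inhibition. Triplicate, mean ± SD.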
# THP-1 [4] = test: Antiinflammatory activity in LPS-induced human THP-1 cells assessed as reduction in IL1beta release at 10 uM peincubated for 1 hr followed by LPS stimulation and measured after 24 hrs by EIA; format: functional, cell-based; conditions: time 25.0 hrs
# Outline: (§2)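 THP-1 cells grown in RPMI 1640 with 10% FCS, penicillin and streptomycin at 37 °C, 5% CO2, then plated overnight at 4×10⁴ cells/well. Test compound added 1 h before 100 ng/ml E. coli O111:B4 LPS; 24 h incubation. Untreated and LPS-only controls. […]; cytokine read by EIA at 450 nm against a standard curve. At least triplicate.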
# THP-1 [5] = test: Antiinflammatory activity in LPS-induced human THP-1 cells assessed as reduction in IL6 release at 10 uM peincubated for 1 hr followed by LPS stimulation and measured after 24 hrs by EIA; format: functional, cell-based; conditions: time 25.0 hrs; outline: as §2
# THP-1 [6] = test: Antiinflammatory activity in LPS-induced human THP-1 cells assessed as reduction in TNFalpha release at 10 uM peincubated for 1 hr followed by LPS stimulation and measured after 24 hrs by EIA; format: functional, cell-based; conditions: time 25.0 hrs; outline: as §2
# THP-1 [7] = test: Antiinflammatory activity in LPS-induced human THP-1 cells assessed as reduction in nitric oxide release at 10 uM peincubated for 1 hr followed by LPS stimulation and measured after 24 hrs by ELISA; format: functional, cell-based; conditions: time 25.0 hrs
# Outline: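 THP-1 cells plated overnight at 4×10⁴ cells/well, given test compound 1 h before 100 ng/ml LPS (E. coli O111:B4), then incubated 24 h. Cell-free supernatants stored at −20 °C, then NO measured by ELISA kit (sensitivity 1,12 […]) from a standard curve. Untreated cells as negative control, LPS-only as positive control. At least triplicate.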
# [8] = biological target: Amyloid-beta precursor protein (Homo sapiens) (UniProt P05067); test: Inhibition of amyloid beta (1 to 42) (unknown origin) self-induced aggregation at 50 uM by Thioflavin T based fluorometric assay relative to control
# Outline: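 Thioflavin T fluorometric assay of Aβ1-42 self-aggregation, with inhibitor and Aβ42 both at 50 (equimolar). Samples dissolved in DMSO. Result given as % inhibition, mean of two independent experiments each run in triplicate.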
# Chain of Cholinesterase (Equus caballus) (P81908 whole entry): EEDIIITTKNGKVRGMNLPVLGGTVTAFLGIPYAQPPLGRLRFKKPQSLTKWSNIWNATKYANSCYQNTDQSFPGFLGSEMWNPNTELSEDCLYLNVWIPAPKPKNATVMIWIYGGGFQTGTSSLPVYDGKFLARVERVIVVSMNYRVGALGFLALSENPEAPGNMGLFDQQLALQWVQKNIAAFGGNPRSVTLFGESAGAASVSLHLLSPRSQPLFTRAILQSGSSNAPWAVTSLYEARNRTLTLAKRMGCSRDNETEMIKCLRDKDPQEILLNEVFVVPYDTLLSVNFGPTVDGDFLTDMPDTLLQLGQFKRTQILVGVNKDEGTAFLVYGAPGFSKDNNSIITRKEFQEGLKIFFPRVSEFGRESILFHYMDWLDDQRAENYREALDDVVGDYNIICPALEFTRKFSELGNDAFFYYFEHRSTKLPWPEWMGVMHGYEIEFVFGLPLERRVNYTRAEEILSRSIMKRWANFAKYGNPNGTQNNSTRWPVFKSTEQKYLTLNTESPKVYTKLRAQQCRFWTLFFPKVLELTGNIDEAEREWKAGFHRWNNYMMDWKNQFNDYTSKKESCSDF
# Chain of Cholinesterase (P81908 whole entry): as above
# Chain of Acetylcholinesterase (Electrophorus electricus) (O42275 24-633 limits assumed): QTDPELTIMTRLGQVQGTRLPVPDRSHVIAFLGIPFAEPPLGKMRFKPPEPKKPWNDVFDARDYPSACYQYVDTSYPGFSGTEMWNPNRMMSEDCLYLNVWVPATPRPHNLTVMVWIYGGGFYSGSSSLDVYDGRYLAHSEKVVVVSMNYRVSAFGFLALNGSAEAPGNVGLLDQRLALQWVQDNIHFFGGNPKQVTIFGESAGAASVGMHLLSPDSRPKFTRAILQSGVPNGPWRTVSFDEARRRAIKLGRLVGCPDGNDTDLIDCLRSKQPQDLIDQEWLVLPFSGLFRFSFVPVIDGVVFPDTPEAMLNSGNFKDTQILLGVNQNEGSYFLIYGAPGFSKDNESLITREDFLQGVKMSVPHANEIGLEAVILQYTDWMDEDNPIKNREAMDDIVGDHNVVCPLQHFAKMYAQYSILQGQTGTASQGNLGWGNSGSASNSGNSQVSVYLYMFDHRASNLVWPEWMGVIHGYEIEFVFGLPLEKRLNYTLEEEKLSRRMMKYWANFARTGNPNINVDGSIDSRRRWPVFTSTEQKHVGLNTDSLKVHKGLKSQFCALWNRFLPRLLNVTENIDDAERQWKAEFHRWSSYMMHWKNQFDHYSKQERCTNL
# Chain of Acetylcholinesterase (O42275 whole entry): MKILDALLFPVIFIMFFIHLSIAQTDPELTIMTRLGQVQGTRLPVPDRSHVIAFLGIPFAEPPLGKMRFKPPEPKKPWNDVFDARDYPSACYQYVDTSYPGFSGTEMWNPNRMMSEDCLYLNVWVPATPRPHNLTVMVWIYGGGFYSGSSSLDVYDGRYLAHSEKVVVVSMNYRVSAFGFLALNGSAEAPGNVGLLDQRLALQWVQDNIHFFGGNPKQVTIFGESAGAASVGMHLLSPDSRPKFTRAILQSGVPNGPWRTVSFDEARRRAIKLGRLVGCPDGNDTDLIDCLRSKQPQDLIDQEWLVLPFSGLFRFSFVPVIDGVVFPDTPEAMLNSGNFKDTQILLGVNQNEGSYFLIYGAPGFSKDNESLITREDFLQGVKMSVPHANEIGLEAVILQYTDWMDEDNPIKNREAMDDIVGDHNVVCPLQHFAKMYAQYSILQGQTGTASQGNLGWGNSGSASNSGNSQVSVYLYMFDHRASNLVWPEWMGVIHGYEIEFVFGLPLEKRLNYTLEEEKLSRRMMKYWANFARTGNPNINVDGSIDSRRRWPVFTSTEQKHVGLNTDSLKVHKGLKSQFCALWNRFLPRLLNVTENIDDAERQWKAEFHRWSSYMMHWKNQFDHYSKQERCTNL
# Chain of Amyloid-beta precursor protein (Homo sapiens) (P05067 whole entry): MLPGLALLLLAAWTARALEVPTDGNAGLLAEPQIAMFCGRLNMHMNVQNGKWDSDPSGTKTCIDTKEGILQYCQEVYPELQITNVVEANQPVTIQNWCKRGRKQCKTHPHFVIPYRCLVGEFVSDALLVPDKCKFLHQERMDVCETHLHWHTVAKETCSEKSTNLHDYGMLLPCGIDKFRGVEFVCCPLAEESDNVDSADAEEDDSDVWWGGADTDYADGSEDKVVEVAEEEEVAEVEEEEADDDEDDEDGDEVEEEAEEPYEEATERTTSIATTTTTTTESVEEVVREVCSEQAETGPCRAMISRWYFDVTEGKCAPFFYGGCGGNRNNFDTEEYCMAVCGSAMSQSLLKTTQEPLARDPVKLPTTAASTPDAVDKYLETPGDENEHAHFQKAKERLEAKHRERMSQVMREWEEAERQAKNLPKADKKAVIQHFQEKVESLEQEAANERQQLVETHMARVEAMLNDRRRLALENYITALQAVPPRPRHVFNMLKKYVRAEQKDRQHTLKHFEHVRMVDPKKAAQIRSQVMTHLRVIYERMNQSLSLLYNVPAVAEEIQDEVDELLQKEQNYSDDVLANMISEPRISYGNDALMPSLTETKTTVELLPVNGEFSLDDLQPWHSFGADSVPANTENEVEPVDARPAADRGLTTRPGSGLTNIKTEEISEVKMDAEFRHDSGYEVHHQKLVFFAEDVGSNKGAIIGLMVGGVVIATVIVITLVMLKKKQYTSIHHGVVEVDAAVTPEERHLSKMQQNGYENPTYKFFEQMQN
smiles,measurement,setting,value
Cn1c(=O)oc2cc(NC(=O)CCCCN3CCN(Cc4ccccc4)CC3)ccc21,inhibition,[1],82%
same,IC50,Acetylcholinesterase,30.9 µM
same,inhibition,[2],< 10%
same,Activity,[3],2.63 equiv
Cn1c(=O)oc2cc(NC(=O)CCN3CCN(Cc4ccc(C(F)(F)F)cc4)CC3)ccc21,inhibition,[1],35%
same,inhibition,[2],< 10%
same,Activity,[3],3.96 equiv
Cc1ccc(N2CCN(CCC(=O)Nc3ccc4c(c3)sc(=O)n4C)CC2)cc1,inhibition,[1],35%
same,inhibition,[2],< 10%
same,Activity,[3],4.31 equiv
Cn1c(=O)sc2cc(C(=O)CCN3CCC(c4ccccc4)CC3)ccc21,inhibition,[1],81%
same,IC50,Acetylcholinesterase,4.32 µM
same,inhibition,[2],79%
same,IC50,Cholinesterase,14 µM
same,Activity,[3],3.1 equiv
Cn1c(=O)sc2cc(NC(=O)CCCN3CCN(Cc4ccccc4)CC3)ccc21,inhibition,[1],93%
same,IC50,Acetylcholinesterase,1.96 µM
same,inhibition,[2],< 10%
same,Activity,[3],3.91 equiv
same,Activity,THP-1 [4],Active
same,Activity,THP-1 [5],Active
same,Activity,THP-1 [6],Active
same,Activity,THP-1 [7],Active
Cn1c(=O)oc2cc(NC(=O)CCN3CCC(Cc4ccccc4)CC3)ccc21,inhibition,[1],64%
same,IC50,Acetylcholinesterase,24.6 µM
same,inhibition,[2],47%
same,Activity,[3],3.87 equiv
O=C(CCN1CCN(Cc2ccccc2)CC1)Nc1ccc2nc(-c3ccccc3)oc2c1,inhibition,[1],< 10%
same,inhibition,[2],< 10%
same,Activity,[3],2.68 equiv
Cn1c(=O)oc2cc(C(=O)CCN3CCN(Cc4ccccc4)CC3)ccc21,inhibition,[1],97%
same,IC50,Acetylcholinesterase,0.89 µM
same,inhibition,[2],< 10%
same,Activity,[3],3.03 equiv
same,Activity,THP-1 [4],Active
same,Activity,THP-1 [5],Active
same,Activity,THP-1 [6],Active
same,Activity,THP-1 [7],Active
Cn1c(=O)sc2cc(NC(=O)CCCN3CCC(c4ccccc4)CC3)ccc21,inhibition,[1],32%
same,inhibition,[2],90%
same,IC50,Cholinesterase,9.65 µM
same,Activity,[3],2.93 equiv
same,Activity,THP-1 [4],Active
same,Activity,THP-1 [5],Active
same,Activity,THP-1 [6],Active
same,Activity,THP-1 [7],Active
Cn1c(=O)oc2cc(NC(=O)CCN3CCN(Cc4ccc(F)cc4)CC3)ccc21,inhibition,[1],66%
same,IC50,Acetylcholinesterase,16.1 µM
same,inhibition,[2],21%
same,Activity,[3],3.92 equiv
Cn1c(=O)oc2cc(NC(=O)CCN3CCN(c4ccc(Cl)cc4)CC3)ccc21,inhibition,[1],30%
same,inhibition,[2],< 10%
same,Activity,[3],3.95 equiv
Cn1c(=O)sc2cc(NC(=O)CCCCN3CCN(Cc4ccccc4)CC3)ccc21,inhibition,[1],87%
same,IC50,Acetylcholinesterase,14 µM
same,inhibition,[2],< 10%
same,Activity,[3],2.67 equiv
O=C(CCN1CCN(Cc2ccccc2)CC1)Nc1ccc2nc(-c3ccccc3)sc2c1,inhibition,[1],< 10%
same,inhibition,[2],< 10%
same,Activity,[3],2.64 equiv
Cn1c(=O)sc2cc(NC(=O)CCN3CCC(c4ccccc4)CC3)ccc21,inhibition,[1],60%
same,IC50,Acetylcholinesterase,60.3 µM
same,inhibition,[2],81%
same,IC50,Cholinesterase,11.1 µM
same,Activity,[3],4.31 equiv
COc1ccc(N2CCN(CCC(=O)Nc3ccc4c(c3)sc(=O)n4C)CC2)cc1,inhibition,[1],31%
same,inhibition,[2],< 10%
same,Activity,[3],4.55 equiv
Cc1ccc(N2CCN(CCC(=O)Nc3ccc4c(c3)oc(=O)n4C)CC2)cc1,inhibition,[1],33%
same,inhibition,[2],< 10%
same,Activity,[3],4.03 equiv
Cn1c(=O)sc2cc(NC(=O)CCN3CCN(Cc4ccc(F)cc4)CC3)ccc21,inhibition,[1],74%
same,IC50,Acetylcholinesterase,7.09 µM
same,inhibition,[2],52%
same,IC50,Cholinesterase,37.6 µM
same,Activity,[3],4.1 equiv
Cn1c(=O)oc2cc(NC(=O)CCN3CCN(Cc4ccccc4)CC3)ccc21,inhibition,[1],81%
same,IC50,Acetylcholinesterase,6.94 µM
same,inhibition,[2],30%
same,Activity,[3],3.78 equiv
same,Activity,THP-1 [4],Active
same,Activity,THP-1 [5],Active
same,Activity,THP-1 [6],Active
same,Activity,THP-1 [7],Active
Cn1c(=O)oc2cc(NC(=O)CCCN3CCN(Cc4ccccc4)CC3)ccc21,inhibition,[1],94%
same,IC50,Acetylcholinesterase,6 µM
same,inhibition,[2],< 10%
same,Activity,[3],3.97 equiv
same,Activity,THP-1 [4],Active
same,Activity,THP-1 [5],Active
same,Activity,THP-1 [6],Active
same,Activity,THP-1 [7],Active
Cn1c(=O)oc2cc(NC(=O)CCN3CCN(c4ccc(C(F)(F)F)cc4)CC3)ccc21,inhibition,[1],35%
same,inhibition,[2],< 10%
same,Activity,[3],3.9 equiv
Cn1c(=O)sc2cc(NC(=O)CCN3CCN(c4ccc(Cl)cc4)CC3)ccc21,inhibition,[1],32%
same,inhibition,[2],< 10%
same,Activity,[3],4.43 equiv
Cn1c(=O)sc2cc(NC(=O)CCN3CCN(Cc4ccccc4)CC3)ccc21,inhibition,[1],92%
same,IC50,Acetylcholinesterase,2.34 µM
same,inhibition,[2],< 10%
same,Activity,[3],4.08 equiv
same,Activity,THP-1 [4],Active
same,Activity,THP-1 [5],Active
same,Activity,THP-1 [6],Active
same,Activity,THP-1 [7],Active
Cn1c(=O)oc2cc(NC(=O)CCN3CCC(c4ccccc4)CC3)ccc21,inhibition,[1],25%
same,inhibition,[2],< 10%
same,Activity,[3],4.09 equiv
Cn1c(=O)sc2cc(NC(=O)CCN3CCC(Cc4ccccc4)CC3)ccc21,inhibition,[1],62%
same,IC50,Acetylcholinesterase,31.9 µM
same,inhibition,[2],60%
same,IC50,Cholinesterase,75.4 µM
same,Activity,[3],4.01 equiv
Cn1c(=O)oc2cc(NC(=O)CCN3CCN(Cc4ccc(Cl)cc4)CC3)ccc21,inhibition,[1],40%
same,inhibition,[2],< 10%
same,Activity,[3],4.19 equiv
Cn1c(=O)sc2cc(NC(=O)CCN3CCN(Cc4ccc(Cl)cc4)CC3)ccc21,inhibition,[1],37%
same,inhibition,[2],< 10%
same,Activity,[3],4.01 equiv
Cn1c(=O)sc2cc(NC(=O)CCN3CCN(c4ccc(F)cc4)CC3)ccc21,inhibition,[1],37%
same,inhibition,[2],< 10%
same,Activity,[3],4.03 equiv
Cn1c(=O)sc2cc(NC(=O)CCN3CCN(Cc4ccc(C(F)(F)F)cc4)CC3)ccc21,inhibition,[1],35%
same,inhibition,[2],< 10%
same,Activity,[3],4.45 equiv
Cn1c(=O)oc2cc(NC(=O)CCN3CCN(c4ccc(F)cc4)CC3)ccc21,inhibition,[1],35%
same,inhibition,[2],< 10%
same,Activity,[3],3.85 equiv
Cn1c(=O)oc2cc(NC(=O)CCN3CCN(c4ccccc4)CC3)ccc21,inhibition,[1],32%
same,inhibition,[2],< 10%
same,Activity,[3],4.02 equiv
Cn1c(=O)sc2cc(NC(=O)CCN3CCN(c4ccc(C(F)(F)F)cc4)CC3)ccc21,inhibition,[1],36%
same,inhibition,[2],< 10%
same,Activity,[3],4.1 equiv
COc1ccc(CN2CCN(CCC(=O)Nc3ccc4c(c3)sc(=O)n4C)CC2)cc1,inhibition,[1],39%
same,inhibition,[2],< 10%
same,Activity,[3],4.28 equiv
Cn1c(=O)sc2cc(NC(=O)CCN3CCN(c4ccccc4)CC3)ccc21,inhibition,[1],34%
same,inhibition,[2],< 10%
same,Activity,[3],4.24 equiv
COc1ccc(CN2CCN(CCC(=O)Nc3ccc4c(c3)oc(=O)n4C)CC2)cc1,inhibition,[1],38%
same,inhibition,[2],< 10%
same,Activity,[3],4.2 equiv
COc1ccc(N2CCN(CCC(=O)Nc3ccc4c(c3)oc(=O)n4C)CC2)cc1,inhibition,[1],29%
same,inhibition,[2],< 10%
same,Activity,[3],4.28 equiv
CN(CCC(=O)Nc1ccc2c(c1)sc(=O)n2C)Cc1ccccc1,inhibition,[1],63%
same,IC50,Acetylcholinesterase,49.5 µM
same,inhibition,[2],70%
same,IC50,Cholinesterase,42 µM
same,Activity,[3],3.9 equiv
CN(CCC(=O)Nc1ccc2c(c1)oc(=O)n2C)Cc1ccccc1,inhibition,[1],58%
same,IC50,Acetylcholinesterase,52.4 µM
same,inhibition,[2],42%
same,Activity,[3],4.3 equiv
O=S1(=O)OC(c2ccc(O)cc2)(c2ccc(O)cc2)c2ccccc21,inhibition,[8],32.2%
